Key:
Type in all cases: functional
[1] = Antineoplastic cytotoxicity against human MEL28 cells after 72 hrs by SRB method; details: SK-MEL-28, 72 h
Method in brief: (§1)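 Cells seeded at 5 × 10^3 per well in RPMI and left to attach for 18 h in drug-free medium. Compounds were then added in DMSO/H2O (3:7) and exposed for 72 h. Cells were fixed with cold 50% TCA for 60 min at 4 °C and stained with 0.4% SRB in 1% acetic acid for 10 min at rt. Bound dye was solubilised in Tris and read at 490 nm. GI50 from 100×[(T−T0)/(C−T0)]=50.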

[2] = system: A549; experiment: Antineoplastic cytotoxicity against human A549 cells after 72 hrs by SRB method; details: A549, 72 h; method in brief: as §1
[3] = system: HT-29; experiment: Antineoplastic cytotoxicity against human HT29 cells after 72 hrs by SRB method; details: HT-29, 72 h; method in brief: as §1

Structure (SMILES)	GI50 [1]	GI50 [2]	GI50 [3]
C=C1CC[C@@H]2[C@](C)(CCC[C@]2(C)C(=O)O)[C@H]1CCc1ccc2c(c1)C(=O)C=CC2=O	5.7 µM	> 7.4 µM	5.7 µM
C=C1CC[C@@H]2[C@](C)(CCC[C@]2(C)C(=O)OC)[C@H]1CCc1ccc2c(c1)C(=O)C=CC2=O	0.2 µM	0.2 µM	0.2 µM
COC(=O)[C@@]1(C)CCC[C@]2(C)C(CCc3ccc4c(OCc5ccccc5)ccc(OCc5ccccc5)c4c3)=C(C)CC[C@@H]12		15.2 µM	> 16.6 µM
C=C1CC[C@@H]2[C@](C)(CCC[C@]2(C)C(=O)OC)[C@H]1CCc1ccc2c(OC)ccc(OC)c2c1	> 6.7 µM	> 6.7 µM	> 6.7 µM
COC(=O)[C@@]1(C)CCC[C@]2(C)C(CCc3ccc4c(OC(C)=O)ccc(OC(C)=O)c4c3)=C(C)C(=O)C[C@@H]12		0.19 µM	0.19 µM
C=C1C(=O)C[C@@H]2[C@](C)(CCC[C@]2(C)C(=O)OC)[C@H]1CCc1ccc2c(OC)ccc(OC)c2c1		3.7 µM	3.2 µM
C=C1CC[C@@H]2[C@](C)(CCC[C@]2(C)C(=O)OC)[C@H]1CCc1ccc2c(OC(C)=O)ccc(OC(C)=O)c2c1	0.12 µM	0.12 µM	0.5 µM
C=C1CC[C@@H]2[C@](C)(CCC[C@]2(C)C(=O)OC)[C@H]1/C=C/c1ccc2c(OC)ccc(OC)c2c1		> 22.3 µM	> 22.3 µM
C=C1CC[C@@H]2[C@](C)(CCC[C@]2(C)C(=O)O)[C@H]1CCc1ccc2c(OC(C)=O)ccc(OC(C)=O)c2c1	0.24 µM	0.24 µM	0.24 µM
C=C1[C@H](O)C[C@@H]2[C@](C)(CCC[C@]2(C)C(=O)OC)[C@H]1CCc1ccc2c(OC)ccc(OC)c2c1	> 6.4 µM	> 6.4 µM	> 6.4 µM
C=C1[C@H](O)C[C@@H]2[C@](C)(CCC[C@]2(C)C(=O)OC)[C@H]1CCc1ccc2c(OC(C)=O)ccc(OC(C)=O)c2c1		1.6 µM	1 µM
COC(=O)[C@@]1(C)CCC[C@]2(C)C(CCc3ccc4c(OC)ccc(OC)c4c3)=C(C)CC[C@@H]12	> 6.7 µM	> 6.7 µM	> 6.7 µM
COC(=O)[C@@]1(C)CCC[C@]2(C)C(CCc3ccc4c(OC(C)=O)ccc(OC(C)=O)c4c3)=C(C)CC[C@@H]12		0.24 µM	0.24 µM
C=C1CC[C@@H]2[C@](C)(CCC[C@]2(C)C(=O)O)[C@H]1CCC1=CCc2c(OC(C)=O)ccc(OC(C)=O)c2C1	5 µM	2.5 µM	10.1 µM
C=C1CC[C@@H]2[C@](C)(CCC[C@]2(C)C(=O)OC)[C@H]1CCC1=CCc2c(OC(C)=O)ccc(OC(C)=O)c2C1	0.68 µM	0.51 µM	1.38 µM
C=C1CC[C@@H]2[C@](C)(CCC[C@]2(C)C(=O)OC)[C@]1(O)CCc1ccc2c(OCc3ccccc3)ccc(OCc3ccccc3)c2c1	9 µM	12.4 µM	12.4 µM
COC(=O)[C@@]1(C)CCC[C@]2(C)C(CCc3ccc4c(OC(C)=O)ccc(OC(C)=O)c4c3)=C(C)[C@@H](O)C[C@@H]12		4.8 µM	4.8 µM
C=C1CC[C@@H]2[C@](C)(CCC[C@]2(C)C(=O)OC)[C@H]1CCc1ccc2c(OCc3ccccc3)ccc(OCc3ccccc3)c2c1	> 5 µM	> 5 µM	> 5 µM
C=C1CC[C@H]2[C@@](C)(CCC[C@@]2(C)C(=O)OC)[C@@H]1CCc1ccc2c(c1)C(=O)c1cc(CC[C@H]3C(=C)CC[C@@H]4[C@]3(C)CCC[C@]4(C)C(=O)OC)ccc1C2=O	> 4.1 µM	> 4.1 µM	> 4.1 µM
COC(=O)[C@@]1(C)CCC[C@]2(C)C(CCc3ccc4c(OC)ccc(OC)c4c3)=C(OOC(C)(C)C)CC[C@@H]12	> 18.6 µM	> 18.6 µM	> 18.6 µM
C=C1CC[C@@H]2[C@](C)(CCC[C@]2(C)C(=O)OCc2ccccc2)[C@H]1CCc1ccc2c(OCc3ccccc3)ccc(OCc3ccccc3)c2c1		6.5 µM	4.4 µM
C=C1C(=O)C[C@@H]2[C@](C)(CCC[C@]2(C)C(=O)OC)[C@H]1CCc1ccc2c(OC(C)=O)ccc(OC(C)=O)c2c1		2.3 µM	4.4 µM
C=C1CC[C@@H]2[C@](C)(CCC[C@]2(C)C(=O)OC)[C@]1(O)CCc1ccc2c(OC)ccc(OC)c2c1		> 21.5 µM	> 21.5 µM
C=C1C(=O)C[C@@H]2[C@](C)(CCC[C@]2(C)C(=O)OC)[C@H]1CCc1ccc2c(OCc3ccccc3)ccc(OCc3ccccc3)c2c1		14.8 µM	8.1 µM
C=C1[C@H](O)C[C@@H]2[C@](C)(CCC[C@]2(C)C(=O)OC)[C@H]1CCc1ccc2c(OCc3ccccc3)ccc(OCc3ccccc3)c2c1	> 4.9 µM	> 4.9 µM	> 4.9 µM

From ChEMBL document CHEMBL1149632, “New cytotoxic diterpenylnaphthohydroquinone derivatives obtained from a natural diterpenoid” (2007)
